Bioassay records: PubChem BioAssay, several laboratories
Shown are actives, neighbours in structure and some others; about 11% of the full set was active somewhere.
S1P3 ag = activates the human S1P3 receptor; Q99500; S1P3 NFAT-BLA reporter cells, agonism, FRET ratio; relative to 1 µM S1P, basal subtracted; activation, % at 4.5 µM; 60,000 compounds, 0.1% hits; AID 373;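 active = activation above the screen-wide mean plus 3 SD, cut at about 4.5% in these data, passing the limit was not always enough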
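Measure – % activation relative to 1 µM S1P (100%), per plate · System – stable CHO line with human S1P3, Gα16, NFAT-BLA reporter · Timing – cells plated overnight, compound 4 h 37 °C, substrate 2 h RT · Technique – fluorescent BLA substrate, ex 405 nm, em 460/535 nm ratio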
M1 ag = agonists of M1 muscarinic receptor; CHO-M1 cells, Fluo-4 calcium fluorescence, agonist mode; active compounds read high; 64,000 compounds, 3% hits; B-score at 10 µM;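 active = fluorescence rise, raw or as B-score row- and column-corrected plate score, outside the 99.7% band of its plate's samples, either direction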
S1P1 ag pot = agonists and agonism potentiators of human S1P1 receptor. activation, % at 9.5 µM. AID 449. 56,000 compounds, 0.57% hits. P21453. S1P1 CRE-bla cells, forskolin, beta-lactamase FRET, potentiator mode; S1P1 agonist co-added at EC20, 2 nM; 100% = saturating reference agonist, 0% = basal;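 active = activation above a cutoff set at the mean activation of all tested compounds plus 3 SD, cut at about 54% in these data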;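 note: forskolin at 4 µM as EC80 and the EC20 agonist is SEW2871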
Target sequence (P21453 whole entry, looked up): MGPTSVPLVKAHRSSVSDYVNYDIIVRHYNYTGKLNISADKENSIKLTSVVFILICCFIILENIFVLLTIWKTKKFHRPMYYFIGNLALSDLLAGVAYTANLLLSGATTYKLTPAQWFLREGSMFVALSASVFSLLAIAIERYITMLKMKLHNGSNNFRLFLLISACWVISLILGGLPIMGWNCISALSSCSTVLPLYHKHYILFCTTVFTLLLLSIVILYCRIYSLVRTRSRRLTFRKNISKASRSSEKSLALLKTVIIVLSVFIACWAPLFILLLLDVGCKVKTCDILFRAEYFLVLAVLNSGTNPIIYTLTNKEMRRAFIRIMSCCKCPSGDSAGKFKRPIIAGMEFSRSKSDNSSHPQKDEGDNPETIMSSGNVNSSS
M1 antagonist = M1 muscarinic receptor (rat) antagonism | P08482 | CHO-M1 cells, Fluo-4 calcium, ACh EC80 antagonist mode; active compounds read low | B-score at 10 µM | 64,000 compounds, 3.4% hits | AID 628;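 active = calcium fluorescence response, raw or row-and-column corrected B-score, differing from the plate sample mean either way at a set confidence level, mostly lower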
D1 mod = D1 dopamine receptor (human) allosteric modulation. HEK293 D1, CRE-luciferase, dopamine EC30 potentiation; actives deviate in either direction. 58,000 compounds, 5.9% hits. B-score at 10 µM. P21728;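 active = luminescence count or its row- and column-corrected plate score outside the 99.7% band of the plate's sample wells, on either side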
D1 mod confirm = D1 receptor (human) allosteric modulation, confirmed; HEK293 D1 CRE-luciferase, dopamine EC30 potentiation; active compounds read high; shares compounds with D1 mod; luminescence at 10 µM; 2,200 compounds, 88% hits;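 active = luminescence in either of two replicates above the same-plate mean plus 3 SD of the low-dose dopamine control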
D1 no dopamine = D1 (human) signaling in absence of dopamine; 1,900 compounds, 0.8% hits; HEK293 D1 CRE-luciferase, luminescence, no dopamine; active compounds read high; AID 646; shares compounds with D1 mod; luminescence at 10 µM; in the data active = luminescence above about 3900
Isoprot counter = alters isoproterenol CRE-luciferase response in HEK293 cells | shares compounds with D1 mod | HEK293 D1 CRE-luciferase, isoproterenol EC30 counter-screen | calls only at 10 µM | 2,200 compounds, 63% hits;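 active = luminescence in either replicate above plate mean of wells with a partly effective reference agonist dose plus 3 SD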;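 note: isoproterenol raises cAMP through native beta-adrenoceptor Gs so signal bypasses D1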
Each line names hits and unclear results; the compound was inactive in the other large screens (follow-up assays come after a bar, where shown).

c1ccc(Nc2cc(-c3ccccc3)nc3ncnn23)cc1	D1 mod 7.9 | D1 mod confirm 15552 | D1 no dopamine inactive | Isoprot counter active
CCCCn1nnnc1NCc1cccc(OC)c1OC	none
C=CCOC(=O)C(C#N)c1nc2ccccc2nc1N1CCCC1 (stereo not given)	D1 mod 3.1 | D1 mod confirm 15796 | D1 no dopamine inactive | Isoprot counter active
CC(C)C(NS(=O)(=O)c1cccs1)C(=O)NCc1ccc2c(c1)OCO2 (stereo not given)	none
Cc1cc(O)c(-c2cc(C(=O)NCc3ccc4c(c3)OCO4)[nH]n2)cc1C	none
Cc1nn2c(N3CCCC3)cc(C(C)C)nc2c1-c1ccccc1	D1 mod 5.34 | D1 mod confirm 5624 | D1 no dopamine inactive | Isoprot counter inactive
Cn1cccc1Cc1nnc(SCC(=O)Nc2ccc3c(c2)OCO3)n1-c1ccc(F)cc1	none
Cc1cc(Nc2ccc(C)c(F)c2)n2ncnc2n1	D1 mod 3.3 | D1 mod confirm inactive | D1 no dopamine inactive | Isoprot counter inactive
CCOC(=O)N1CCN(C(=O)c2ccc3c(=O)n(CCc4ccccc4)c(=S)[nH]c3c2)CC1	none
CCOc1cc(C2C(C(=O)c3ccc(C)o3)=C(O)C(=O)N2CCc2ccccc2)ccc1O (stereo not given)	none (no result: S1P3 ag, S1P1 ag pot)
CCc1nc2ccccc2c(C(=O)OCC(=O)NCc2ccco2)c1C	D1 mod 4.4 | D1 mod confirm 8196 | D1 no dopamine inactive | Isoprot counter inactive
CC(C)c1ccccc1OCCNS(C)(=O)=O	none
O=S(=O)(c1ccccc1Cl)N1CCC(O)(c2ccc3c(c2)OCO3)CC1	none
COC(=O)c1sccc1NC(=O)c1ccncc1	D1 mod 11.1 (no result: S1P1 ag pot) | D1 mod confirm 14580 | D1 no dopamine inactive | Isoprot counter active
COC(=O)c1sc(NC(=O)c2ccco2)nc1C	none
O=C1CS/C(=C/C(=O)c2ccccc2)N1	none
COc1ccc(OC(C)C(=O)N2CCN(c3ccccn3)CC2)cc1 (stereo not given)	none
Cc1ccc(N(CC(=O)NCc2ccc3c(c2)OCO3)S(=O)(=O)c2c(C)noc2C)cc1	none
Cc1ccc(-c2nnc(CSc3nc(C)nc4sc(C)c(C)c34)o2)cc1	none
COc1ccc(NC(=O)CSc2nnc(-c3ccncc3)n2CC2CCCO2)c(OC)c1 (stereo not given)	none
CCOC(=O)c1c(NC(=O)CN(CC)CC)sc2c1CCN(C(=O)OCC)C2	D1 mod 6.1 (no result: M1 ag, M1 antagonist) | D1 mod confirm 8852 | D1 no dopamine inactive | Isoprot counter active
COc1ccccc1N1CCN(c2cc(=O)n(-c3ccc(Br)cc3)c(=O)[nH]2)CC1	none (no result: S1P3 ag, S1P1 ag pot)
CCCCc1nc2n[nH]c(N)c2c2c1CCCC2	D1 mod 21 | D1 mod confirm 20280 | D1 no dopamine inactive | Isoprot counter active
COc1ccccc1-c1nnc2n1N=C(C(C)(C)C)CS2	D1 mod 3.97 | D1 mod confirm 10640 | D1 no dopamine inactive | Isoprot counter inactive
CCOC(=O)N1CCC(NC(=O)c2cccc3c2C(=O)N(Cc2cccnc2)C3)CC1	D1 mod 3.7 | D1 mod confirm 8400 | D1 no dopamine inactive | Isoprot counter inactive
COC(=O)C1=CN(CC2CCCO2)C=C(C(=O)OC)C1c1cc(OC)c(OC)c(OC)c1 (stereo not given)	none (no result: S1P3 ag, S1P1 ag pot, D1 mod)
CCN1CCN(C(=O)C2CCN(C(=O)c3cc4sccc4n3CC)CC2)CC1	none
COc1ccc(C(=O)CSc2ncn[nH]2)cc1OC	D1 mod 18.3 | D1 mod confirm 17148 | D1 no dopamine inactive | Isoprot counter active
CCCC(=O)Nc1cc2c(cc1C(=O)c1ccccc1)OCCO2	D1 mod 6.3 | D1 mod confirm 13204 | D1 no dopamine inactive | Isoprot counter active
N#CC1=C(N)Oc2c(oc(CO)cc2=O)C12C(=O)Nc1ccc(Cl)cc12 (stereo not given)	none
Cc1cc(NC(=O)C2CCC2)n(-c2ccccn2)n1	D1 mod 7.62 (no result: S1P3 ag, S1P1 ag pot) | D1 mod confirm 20484 | D1 no dopamine inactive | Isoprot counter active
CCOCCc1nnc(NC(=O)COC)s1	none
CCOC(=O)CSc1nc2cc(OCC)ccc2cc1C#N	none
Cc1ccc(-n2c(SCC(=O)OC(C)C)nnc2-c2cnccn2)cc1	D1 mod 4.6 | D1 mod confirm 8068 | D1 no dopamine inactive | Isoprot counter inactive
CC(NC(=O)c1ccco1)c1ccc2c(c1)OCCO2 (stereo not given)	none
Fc1ccccc1CSc1nnnn1-c1ccc2c(c1)OCO2	D1 mod 5.12 (no result: S1P1 ag pot) | D1 mod confirm 11056 | D1 no dopamine inactive | Isoprot counter inactive
CN(C)C(CNC(=O)c1cccnc1Sc1ccccc1)c1ccco1 (stereo not given)	D1 mod 6.6 | D1 mod confirm 8824 | Isoprot counter active
COc1ccc(Cn2c(CCCO)nc3ccccc32)cc1OC	D1 mod 14 | D1 mod confirm 15968 | D1 no dopamine inactive | Isoprot counter active
CCNc1nc(N)nc(Oc2ccc(OCCOc3ccccc3)nn2)n1	none
O=C(NC1CCCCC1)C(c1cccs1)N(Cc1cccs1)C(=O)c1ccco1 (stereo not given)	none (no result: D1 mod)
Cc1cc2n(n1)C(c1ccc3c(c1)OCO3)Nc1c(C)cccc1-2 (stereo not given)	D1 mod 12.3 | D1 mod confirm 13912 | D1 no dopamine inactive | Isoprot counter active
COc1c(S(=O)(=O)n2nc(C)cc2C)ccc(Cl)c1Cl	D1 mod 3.6 | D1 mod confirm 12296 | D1 no dopamine inactive | Isoprot counter inactive
COc1ccc(-c2nc(C(N)=O)c3[nH]c(=O)n(-c4cccc(C)c4)c3n2)c(OC)c1	D1 mod 7.73 | D1 mod confirm 10376 | D1 no dopamine inactive | Isoprot counter active
C=CCn1c(=N)n(CC(=O)O)c2ccccc21	none
COc1ccc(-c2cc(-c3ccccc3)n3ncnc3n2)cc1	none
O=C(CSc1nnnn1-c1ccc2c(c1)OCO2)NCc1ccccc1	none
CN(C(=O)CSc1nc(N)nn1-c1ccccc1)c1ccccc1	D1 mod 11 | D1 mod confirm inactive | D1 no dopamine inactive | Isoprot counter inactive
Cc1c(S(=O)(=O)N2CCc3ccccc3C2)c(=O)n(C)c(=O)n1C	none
Fc1cccc(Nc2cc(-n3cccn3)ncn2)c1	D1 mod 8.48 | D1 mod confirm 8308 | D1 no dopamine inactive | Isoprot counter active
